Results of several laboratories.
Compare with care: the assays were run in different laboratories. In brackets after ≈: the same amount, converted by molar mass.

SMILES | organism | test | system | setting | measurement | result
Clc1ccc(COC(Cn2ccnc2)c2ccc(Cl)cc2Cl)c(Cl)c1 (stereo not drawn) | Pichia kudriavzevii | microbial growth, broth dilution | – | – | MIC80 | 0.5 µg/mL (≈ 1.2 µM)
O=C1/C(=C/c2ccc3ccccc3c2O)NC(=S)N1c1ccccc1 | Fusarium solani | microbial growth, broth dilution | – | – | MIC | 20 µg/mL (≈ 57.7 µM)
O=C(Nc1ccc(Cl)cc1)c1ccc(COC(Cn2ccnc2)c2ccc(Cl)cc2Cl)cc1 (stereo not drawn) | Pichia kudriavzevii | microbial growth, broth dilution | – | – | MIC80 | 0.125 µg/mL (≈ 0.25 µM)
C#CCOC(=O)ON=C1C=CC(=C(C#N)c2ccccc2)C=C1 | Pichia kudriavzevii | microbial growth, broth dilution | ATCC14243 | 48 h | MIC | 16 µg/mL (≈ 52.6 µM)
CC1=C(Cn2cc(CO)nn2)C(=O)c2ccccc2C1=O | Schistosoma mansoni | parasite growth | – | 72 h, larva | IC50 | 1050 nM
C#CCON=C1C=CC(=C(C#N)c2ccccc2)C=C1 | Pichia kudriavzevii | microbial killing, broth dilution | ATCC14243 | 48 h | MFC | 64 µg/mL (≈ 246 µM)
CC1=C(Cn2cc(C(C)(C)O)nn2)C(=O)c2ccccc2C1=O | Schistosoma mansoni | parasite growth | – | 72 h, larva | IC50 | 1050 nM
O=C(Nc1ccc(Br)cc1)c1ccc(COC(Cn2ccnc2)c2ccc(Cl)cc2Cl)cc1 (stereo not drawn) | Pichia kudriavzevii | microbial growth, broth dilution | – | – | MIC80 | 0.06 µg/mL (≈ 0.11 µM)
CC(=O)N1CCN(c2ccc(OCC3COC(Cn4ccnc4)(c4ccc(Cl)cc4Cl)O3)cc2)CC1 (stereo not drawn) | Pichia kudriavzevii | microbial growth, broth dilution | ATCC14243 | 48 h | MIC | 8 µg/mL (≈ 15.1 µM)
CCn1c(=O)c(-c2cc[nH]n2)cc2c(C)nc(N)nc21 | Enterovirus A | viral replication, inhibitor, qPCR | RD, EV71 | – | IC50 | 158 nM
C=CC(=O)ON=C1C=CC(=C(C#N)c2ccccc2)C=C1 | Pichia kudriavzevii | microbial growth, broth dilution | ATCC14243 | 48 h | MIC | 16 µg/mL (≈ 57.9 µM)
CC1=C(Cn2cc([Si](C)(C)C)nn2)C(=O)c2ccccc2C1=O | Schistosoma mansoni | parasite growth | – | 72 h, larva | IC50 | 1570 nM
N#CC(=C1C=CC(=NOC(=O)OCc2ccccc2)C=C1)c1ccccc1 | Pichia kudriavzevii | microbial growth, broth dilution | ATCC14243 | 48 h | MIC | 128 µg/mL (≈ 359 µM)
CC1=C(Cn2cncn2)C(=O)c2ccccc2C1=O | Schistosoma mansoni | parasite growth | – | 72 h, larva | IC50 | 900 nM
COc1cc(NC(=O)Cn2ccc3ccc(-c4nnc(C)o4)cc32)cc(OC)c1OC | Plasmodium knowlesi | parasite growth, SYBR Green | – | 30 h, blood stage | EC50 | 200 to 660 nM
CC1=C(Cc2cn(CCO)nn2)C(=O)c2ccccc2C1=O | Schistosoma mansoni | parasite growth | – | 72 h, larva | IC50 | 1440 nM
O=C(Nc1ccc(F)cc1F)c1ccc(COC(Cn2ccnc2)c2ccc(Cl)cc2Cl)cc1 (stereo not drawn) | Pichia kudriavzevii | microbial growth, broth dilution | – | – | MIC80 | 0.03 µg/mL (≈ 0.0597 µM)
CC1=C(Cc2cn(CCN3CCNCC3)nn2)C(=O)c2ccccc2C1=O | Schistosoma mansoni | parasite growth | – | 72 h, larva | IC50 | 1670 nM
O=C(Nc1cccc2ccccc12)c1ccc(COC(Cn2ccnc2)c2ccc(Cl)cc2Cl)cc1 (stereo not drawn) | Pichia kudriavzevii | microbial growth, broth dilution | – | – | MIC80 | 16 µg/mL (≈ 31 µM)
CC1=C(Cc2cn(CCN3CCN(C(=O)OC(C)(C)C)CC3)nn2)C(=O)c2ccccc2C1=O | Schistosoma mansoni | parasite growth | – | 72 h, larva | IC50 | 1890 nM
O=C(Nc1cccc(F)c1)c1ccc(COC(Cn2ccnc2)c2ccc(Cl)cc2Cl)cc1 (stereo not drawn) | Pichia kudriavzevii | microbial growth, broth dilution | – | – | MIC80 | 0.25 µg/mL (≈ 0.516 µM)
CC(=O)ON=C1C=CC(=C(C#N)c2ccccc2)C=C1 | Pichia kudriavzevii | microbial growth, broth dilution | ATCC14243 | 48 h | MIC | 16 µg/mL (≈ 60.5 µM)
O=C(Nc1cccc(Br)c1)c1ccc(COC(Cn2ccnc2)c2ccc(Cl)cc2Cl)cc1 (stereo not drawn) | Pichia kudriavzevii | microbial growth, broth dilution | – | – | MIC80 | 0.06 µg/mL (≈ 0.11 µM)
C[C@@H]1[C@H](O)[C@@H](C)/C=C/C=C/C=C/C=C/C=C/C=C/C=C/[C@H](O[C@@H]2O[C@H](C)[C@@H](O)[C@H](N)[C@@H]2O)C[C@@H]2O[C@](O)(C[C@@H](O)C[C@@H](O)[C@H](O)CC[C@@H](O)C[C@@H](O)CC(=O)O[C@H]1C)C[C@H](O)[C@H]2C(=O)O | Pichia kudriavzevii | microbial growth, broth dilution | ATCC14243 | 48 h | MIC | 2 µg/mL (≈ 2.16 µM)
